Experimental data as given in ChEMBL document CHEMBL1126849, “Synthesis of A-ring fluorinated derivatives of (17 alpha,20E/Z)-[125I]iodovinylestradiols: effect on receptor binding and receptor-mediated target tissue uptake” (J Med Chem, 1993).

What was measured:
[1] = tested on: Rattus norvegicus; experiment: Biodistribution in lungs of immature female rat after 1 hr administration of 3 micro Ci (111 kBq) in the presence of (+E2); format: ADME, organism-based, Lung; conditions: in vivo
In short: (§1)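 Immature female Long Evans rats (21–24 days, 45–70 g), unanesthetized in retention cages, given 3 µCi (111 kBq) 125I-labeled steroid i.v. via lateral tail vein. Vehicle was ethanol diluted in saline containing 1% Tween-80, giving 9% ethanol final. The blocking group received 60 µg unlabeled estradiol co-injected. Rats were killed under ether by axillary bleeding, and tissues were KCl-washed and gamma-counted. Data are %ID/g, mean ± SE, n=3–5.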

[2] = tested on: Rattus norvegicus; experiment: Biodistribution in liver of immature female rat after 3 hour administration of 3 micro Ci (111 kBq) in the absence of 60 microg estradiol; format: ADME, organism-based; conditions: in vivo; in short: as §1
[3] = tested on: Rattus norvegicus; experiment: Biodistribution in lungs of immature female rat after 12 hour administration of 3 micro Ci (111 kBq) in the absence of 60 microg estradiol; format: ADME, organism-based, Lung; conditions: in vivo
In short: (§2)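 Immature female Long Evans rats (21–24 days, 45–70 g), three to five per group, given 125I-labeled steroid (3 μCi, 111 kBq) by lateral tail vein without anesthesia. Vehicle: ethanol diluted in saline with 1% Tween-80, final ethanol 9%, 0.22 μm filtered. +E2 groups received 60 μg unlabeled estradiol co-injected. Killed under ether at set times; tissues KCl-washed, blotted, weighed, gamma counted; %ID/g, mean with SE.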

[4] = tested on: Rattus norvegicus; experiment: Biodistribution in thyroid of immature female rat after 12 hour administration of 3 micro Ci (111 kBq) in the absence of 60 microg estradiol; format: ADME, organism-based, Thyroid gland; conditions: in vivo; in short: as §2
[5] = tested on: Rattus norvegicus; experiment: Biodistribution in uterus / spleen, muscle, lungs of immature female rat after 1 hr administration of 3 micro Ci (111 kBq) in the absence of 60 microg estradiol; format: ADME, organism-based; conditions: in vivo
In short: (§3)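 Same in vivo procedure: immature female Long Evans rats (21–24 days), three to five per group, 3 μCi (111 kBq) tracer i.v. via tail vein in 9% ethanol/saline/1% Tween-80, ± 60 μg estradiol co-injected at 1 h. Uterus %ID/g (gamma counting) divided by blood, or by nontarget organ (muscle, spleen, lungs), %ID/g to give ratios.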

[6] = tested on: Rattus norvegicus; experiment: Biodistribution in lungs of immature female rat after 5 hour administration of 3 micro Ci (111 kBq) in the absence of 60 microg estradiol; format: ADME, organism-based, Lung; conditions: in vivo; in short: as §2
[7] = tested on: Rattus norvegicus; experiment: Biodistribution in uterus of immature female rat after 5 hour administration of 3 micro Ci (111 kBq) in the absence of 60 microg estradiol; format: ADME, organism-based; conditions: in vivo
In short: (§4)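 Immature female Long Evans rats (21–24 days, 45–70 g), 3–5 per group, unanesthetized in retention cages, given 3 μCi (111 kBq) 125I-labeled steroid by lateral tail vein. Vehicle: ethanol diluted with saline containing 1% Tween-80, final ethanol 9%. +E2 group co-injected 60 μg unlabeled estradiol (1 h only). Killed under ether; tissues KCl-washed, weighed, gamma-counted. Output: %ID/g (mean, SE) and uterus to blood or nontarget (muscle, spleen, lungs) ratios.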

[8] = tested on: Rattus norvegicus; experiment: Biodistribution in fat of immature female rat after 1 hr administration of 3 micro Ci (111 kBq) in the absence of 60 microg estradiol; format: ADME, organism-based, Adipose tissue; conditions: in vivo; in short: as §1
[9] = tested on: Rattus norvegicus; experiment: Biodistribution in spleen of immature female rat after 12 hour administration of 3 micro Ci (111 kBq) in the absence of 60 microg estradiol; format: ADME, organism-based; conditions: in vivo; in short: as §2
[10] = tested on: Rattus norvegicus; experiment: Biodistribution in thyroid of immature female rat after 5 hour administration of 3 micro Ci (111 kBq) in the absence of 60 microg estradiol; format: ADME, organism-based, Thyroid gland; conditions: in vivo; in short: as §2
[11] = tested on: Rattus norvegicus; experiment: Biodistribution in kidney of immature female rat after 5 hour administration of 3 micro Ci (111 kBq) in the absence of 60 microg estradiol; format: ADME, organism-based; conditions: in vivo; in short: as §1
[12] = target: Estrogen receptor (Mus musculus) (UniProt O08537+P19785); experiment: Relative binding affinity (RBA) against murine cytoplasmic estrogen receptor incubated at 0-4 degree Celsius for 18 hours; format: protein assay
Chain of Estrogen receptor (Mus musculus) (O08537 whole entry, looked up): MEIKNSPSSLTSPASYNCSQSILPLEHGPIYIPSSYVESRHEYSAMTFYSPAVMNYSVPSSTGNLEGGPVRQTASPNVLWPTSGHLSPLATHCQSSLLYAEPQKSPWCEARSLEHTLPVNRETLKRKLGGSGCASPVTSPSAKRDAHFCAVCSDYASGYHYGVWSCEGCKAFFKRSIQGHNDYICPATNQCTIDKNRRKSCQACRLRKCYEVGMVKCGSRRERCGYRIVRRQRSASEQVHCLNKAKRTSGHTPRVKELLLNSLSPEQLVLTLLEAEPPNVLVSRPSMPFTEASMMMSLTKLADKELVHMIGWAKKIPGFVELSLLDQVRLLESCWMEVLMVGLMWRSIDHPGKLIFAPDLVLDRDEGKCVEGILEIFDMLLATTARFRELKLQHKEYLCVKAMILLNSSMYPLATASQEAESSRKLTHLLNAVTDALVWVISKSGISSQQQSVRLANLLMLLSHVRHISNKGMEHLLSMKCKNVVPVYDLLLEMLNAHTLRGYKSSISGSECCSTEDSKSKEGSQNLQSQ
Chain of Estrogen receptor (Mus musculus) (P19785 whole entry, looked up): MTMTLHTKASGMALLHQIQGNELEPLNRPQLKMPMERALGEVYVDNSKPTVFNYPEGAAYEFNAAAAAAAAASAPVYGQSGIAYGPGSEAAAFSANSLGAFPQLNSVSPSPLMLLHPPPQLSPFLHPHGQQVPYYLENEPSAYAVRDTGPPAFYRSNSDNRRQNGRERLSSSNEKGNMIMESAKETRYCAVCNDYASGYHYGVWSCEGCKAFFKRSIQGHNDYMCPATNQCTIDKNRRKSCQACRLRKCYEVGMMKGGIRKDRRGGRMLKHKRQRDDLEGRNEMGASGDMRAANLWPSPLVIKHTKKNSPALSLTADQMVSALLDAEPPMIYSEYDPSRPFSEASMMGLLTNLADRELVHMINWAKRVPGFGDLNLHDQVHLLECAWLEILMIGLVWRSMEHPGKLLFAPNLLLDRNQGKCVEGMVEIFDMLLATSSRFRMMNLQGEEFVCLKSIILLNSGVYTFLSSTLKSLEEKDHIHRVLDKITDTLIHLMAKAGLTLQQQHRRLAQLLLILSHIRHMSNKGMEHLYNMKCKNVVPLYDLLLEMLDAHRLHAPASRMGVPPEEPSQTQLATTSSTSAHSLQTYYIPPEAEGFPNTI
In short: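 Competitive binding on murine uterine cytoplasmic extract with 20 nM [3H]estradiol and competitor steroids at 2 nM–20 μM, incubated 18 h at 0–4 °C. RBA = 100 × ratio of […] concentration giving 50% competition for specific binding. Mean of three experiments with SD.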

[13] = tested on: Rattus norvegicus; experiment: Biodistribution in uterus of immature female rat after 1 hr administration of 3 micro Ci (111 kBq) in the absence of 60 microg estradiol; format: ADME, organism-based; conditions: in vivo; in short: as §4
[14] = tested on: Rattus norvegicus; experiment: Biodistribution in muscle of immature female rat after 1 hr administration of 3 micro Ci (111 kBq) in the absence of 60 microg estradiol; format: ADME, organism-based, Muscle tissue; conditions: in vivo; in short: as §2
[15] = tested on: Rattus norvegicus; experiment: Biodistribution in thyroid of immature female rat after 1 hr administration of 3 micro Ci (111 kBq) in the presence of (+E2); format: ADME, organism-based, Thyroid gland; conditions: in vivo; in short: as §2
[16] = tested on: Rattus norvegicus; experiment: Biodistribution in liver of immature female rat after 5 hour administration of 3 micro Ci (111 kBq) in the absence of 60 microg estradiol; format: ADME, organism-based; conditions: in vivo; in short: as §1
[17] = tested on: Rattus norvegicus; experiment: Biodistribution in blood of immature female rat after 1 hr administration of 3 micro Ci (111 kBq) in the presence of (+E2); format: ADME, organism-based; conditions: in vivo; in short: as §1
[18] = tested on: Rattus norvegicus; experiment: Biodistribution in uterus / spleen, muscle, lungs of immature female rat after 5 hour administration of 3 micro Ci (111 kBq) in the absence of 60 microg estradiol; format: ADME, organism-based; conditions: in vivo; in short: as §4
[19] = tested on: Rattus norvegicus; experiment: Biodistribution in kidney of immature female rat after 1 hr administration of 3 micro Ci (111 kBq) in the presence of (+E2); format: ADME, organism-based; conditions: in vivo; in short: as §1
[20] = tested on: Rattus norvegicus; experiment: Biodistribution in uterus of immature female rat after 12 hour administration of 3 micro Ci (111 kBq) in the absence of 60 microg estradiol; format: ADME, organism-based; conditions: in vivo; in short: as §4
[21] = tested on: Rattus norvegicus; experiment: Biodistribution in muscle of immature female rat after 5 hour administration of 3 micro Ci (111 kBq) in the absence of 60 microg estradiol; format: ADME, organism-based, Muscle tissue; conditions: in vivo; in short: as §2
[22] = tested on: Rattus norvegicus; experiment: Biodistribution in fat of immature female rat after 12 hour administration of 3 micro Ci (111 kBq) in the absence of 60 microg estradiol; format: ADME, organism-based, Adipose tissue; conditions: in vivo; in short: as §1
[23] = tested on: Rattus norvegicus; experiment: Biodistribution in uterus / blood of immature female rat after 1 hr administration of 3 micro Ci (111 kBq) in the absence of 60 microg estradiol; format: ADME, organism-based; conditions: in vivo; in short: as §3
[24] = tested on: Rattus norvegicus; experiment: Biodistribution in muscle of immature female rat after 1 hr administration of 3 micro Ci (111 kBq) in the presence of (+E2); format: ADME, organism-based, Muscle tissue; conditions: in vivo; in short: as §2
[25] = tested on: Rattus norvegicus; experiment: Biodistribution in uterus / blood of immature female rat after 12 hour administration of 3 micro Ci (111 kBq) in the absence of 60 microg estradiol; format: ADME, organism-based; conditions: in vivo; in short: as §3
[26] = tested on: Rattus norvegicus; experiment: Biodistribution in blood of immature female rat after 12 hour administration of 3 micro Ci (111 kBq) in the absence of 60 microg estradiol; format: ADME, organism-based; conditions: in vivo; in short: as §1
[27] = tested on: Rattus norvegicus; experiment: Biodistribution in thyroid of immature female rat after 1 hr administration of 3 micro Ci (111 kBq) in the absence of 60 microg estradiol; format: ADME, organism-based, Thyroid gland; conditions: in vivo; in short: as §2
[28] = tested on: Rattus norvegicus; experiment: Biodistribution in spleen of immature female rat after 1 hr administration of 3 micro Ci (111 kBq) in the absence of 60 microg estradiol; format: ADME, organism-based; conditions: in vivo; in short: as §2
[29] = tested on: Rattus norvegicus; experiment: Biodistribution in uterus / blood of immature female rat after 1 hr administration of 3 micro Ci (111 kBq) in the presence of (+E2); format: ADME, organism-based; conditions: in vivo; in short: as §3
[30] = tested on: Rattus norvegicus; experiment: Biodistribution in kidney of immature female rat after 12 hour administration of 3 micro Ci (111 kBq) in the absence of 60 microg estradiol; format: ADME, organism-based; conditions: in vivo; in short: as §1

Compound | ID/g [1] [%] | ID/g [2] [%] | ID/g [3] [%] | ID/g [4] [%] | uterus-to-nontarget tissue uptake ratio [5] [%] | ID/g [6] [%] | ID/g [7] [%] | ID/g [8] [%] | ID/g [9] [%] | ID/g [10] [%] | ID/g [11] [%] | RBA [12] | ID/g [13] [%] | ID/g [14] [%] | ID/g [15] [%] | ID/g [16] [%] | ID/g [17] [%] | uterus to nontarget tissue ratio [18] [%] | ID/g [19] [%] | ID/g [20] [%] | further results
CO[C@H]1C[C@@]2(C)[C@@H](CC[C@@]2(O)/C=C/I)[C@@H]2CCc3cc(O)c(F)cc3[C@H]21 | 1.22 | 3.56 | 0.13 | 571 | 4.78 | 0.51 | 3.9 | 3.34 | 0.18 | 412 | 1.52 | 13.5 | 4.41 | 0.87 | 243 | 3.11 | 0.51 | 8.56 | 1.58 | 1.2 | ID/g [21]: 0.45%; ID/g [22]: 0.45%; uterus-to-blood ratio of %ID/g [23]: 9.82%; ID/g [24]: 1.02%; Uterus-to-blood radioactivity ratio (dimensionless) [25]: 10.45%; ID/g [26]: 0.11%; ID/g [27]: 224%; ID/g [28]: 0.83%; uterus/blood %ID/g ratio [29]: 1.6%; ID/g [30]: 0.15%
C[C@@H]1Cc2cc(O)c(F)cc2[C@H]2CC[C@@]3(C)[C@@H](CC[C@@]3(O)/C=C/I)[C@H]12 | 0.53 | 1.53 | 0.12 | 446 | 3.3 | 0.22 | 0.63 | 1.5 | 0.12 | 203 | 0.26 | 12.1 | 1.03 | 0.61 | 114 | 1.38 | 0.29 | 3.61 | 0.49 | 0.35 | ID/g [21]: 0.21%; ID/g [22]: 0.92%; uterus-to-blood ratio of %ID/g [23]: 4.49%; ID/g [24]: 0.31%; Uterus-to-blood radioactivity ratio (dimensionless) [25]: 2.99%; ID/g [26]: 0.12%; ID/g [27]: 78%; ID/g [28]: 0.31%; uterus/blood %ID/g ratio [29]: 1.34%; ID/g [30]: 0.15%
C[C@@H]1Cc2cc(O)c(F)cc2[C@H]2CC[C@@]3(C)[C@@H](CC[C@@]3(O)/C=C\I)[C@H]12 | 0.42 | 1.81 | 0.25 | 745 | 5.13 | 0.37 | 3.4 | 2.02 | 0.47 | 424 | 0.54 | 28.6 | 3.76 | 0.53 | 204 | 2.51 | 0.32 | 8.94 | 0.62 | 3.84 | ID/g [21]: 0.29%; ID/g [22]: 0.84%; uterus-to-blood ratio of %ID/g [23]: 8.3%; ID/g [24]: 0.29%; Uterus-to-blood radioactivity ratio (dimensionless) [25]: 18.13%; ID/g [26]: 0.32%; ID/g [27]: 205%; ID/g [28]: 1.12%; uterus/blood %ID/g ratio [29]: 1.2%; ID/g [30]: 0.36%
C[C@@H]1Cc2c(ccc(O)c2F)[C@H]2CC[C@@]3(C)[C@@H](CC[C@@]3(O)/C=C/I)[C@H]12 | 1.86 | 3.44 | 0.23 | 217 | 5.03 | 0.77 | 6.44 | 0.03 | 0.19 | 114 | 0.89 | 36.4 | 4.71 | 0.75 | 56 | 3.6 | 0.44 | 9.38 | 1.82 | 3.02 | ID/g [21]: 0.56%; ID/g [22]: 1.67%; uterus-to-blood ratio of %ID/g [23]: 12.53%; ID/g [24]: 0.97%; Uterus-to-blood radioactivity ratio (dimensionless) [25]: 17.87%; ID/g [26]: 0.17%; ID/g [27]: 61%; ID/g [28]: 0.68%; uterus/blood %ID/g ratio [29]: 2.68%; ID/g [30]: 0.32%
